Test results as given in ChEMBL document CHEMBL2202986, “Guaianolide sesquiterpene lactones, a source to discover agents that selectively inhibit acute myelogenous leukemia stem and progenitor cells” (J Med Chem, 2012).

Key:
[1] = system: Mus musculus; assay: Toxicity in BALB/c mouse assessed as pathological changes in heart at 500 mg/kg, po administered every day for 7 days by hematoxylin-eosin staining method; conditions: in vivo, 168 h
[2] = Total clearance in mouse at 150 mg/kg, po; format: ADME, organism-based; design: dose 150 mg/kg, route oral; conditions: in vivo
Outline: (§1)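 Male Kunming mice (20 2 g), fasted 12 h before dosing with water available, given DMAMCL as an aqueous solution po (n = 5). Blood was drawn from the orbital veins at set times. Plasma DMAMCL and MCL were followed, and parameters came from noncompartmental analysis.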

[3] = Antitumor activity against mixed-lineage human leukemia cells xenografted in NOD/SCID mouse assessed as inhibition of cancer cell engrafting at 100 mg/kg, po qd administered every other day total of seven doses starting from 8 weeks post grafting measured on day 35; format: functional
[4] = system: HL-60; assay: Cytotoxicity against human HL60 cells after 18 hrs by annexin-V labeling-based flow cytometry; format: functional, cell-based; conditions: HL-60, 18 h
[5] = system: Mus musculus; assay: Toxicity in BALB/c mouse assessed as pathological changes in lung at 500 mg/kg, po administered every day for 7 days by hematoxylin-eosin staining method; conditions: in vivo, 168 h
[6] = Total clearance in mouse at 100 mg/kg, iv; format: ADME, organism-based; design: dose 100 mg/kg, route intravenous; conditions: in vivo
Outline: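 Male Kunming mice (20 2 g), fasted 12 h before dosing with water available, given DMAMCL as an aqueous solution iv (n = 5). Blood was drawn from the orbital veins at set times. DMAMCL and MCL in plasma were measured, and parameters were derived by a noncompartmental model.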

[7] = Drug degradation in HEPES buffer at pH 7.4 assessed as release of MCL; format: physicochemical
Outline: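 A 20 μL aliquot of prodrug solution was added to 980 μL HEPES buffer (pH 7.4, or below 5.0) and incubated at 37 °C. Samples were withdrawn over time, and prodrug and released parent were quantified by HPLC (mean, SD, n = 4).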

[8] = system: Mus musculus; assay: Toxicity in BALB/c mouse assessed as pathological changes in lung at 1000 mg/kg, po administered as single dose by hematoxylin-eosin staining method; format: organism-based; design: dose 1000 mg/kg, route oral; conditions: in vivo
Outline: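 BALB/c mice, 16 in total (8 male, 8 female). DMAMCL was given by gavage as an aqueous solution, either 1000 mg/kg once or 500 mg/kg every day for seven doses. Controls were untreated and water-vehicle mice. Mice were killed 1 week after dosing. Heart, liver, spleen, lung and kidney were fixed in 10% neutral-buffered formalin, paraffin-embedded, cut into 3 μm sections, H&E-stained and examined microscopically for gross morphology.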

[9] = Half life in mouse at 150 mg/kg, po; format: ADME, organism-based; design: dose 150 mg/kg, route oral; conditions: in vivo
Outline: as §1

[10] = Mean retention time (0 to infinity) in mouse at 150 mg/kg, po; format: ADME, organism-based; design: dose 150 mg/kg, route oral; conditions: in vivo
Outline: as §1

[11] = Antitumor activity against human leukemia stem/progenitor cells xenografted in NOD/SCID mouse assessed as survival time at 100 mg/kg, po qd administered every other day total of seven doses starting from 8 weeks post grafting (reference value: 43 days); format: functional
Outline: (§2)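 NOD/SCID mice were sublethally irradiated (280cGay), then 6−10 h later given primary AML M5 patient cells via tail vein in PBS. From 8 weeks postinoculation, aqueous solution was given orally at 100 mg/kg every other day for seven doses. Survival was followed, Kaplan−Meier, n = 6 per treated group and n = 7 untreated controls. Survivors at day 85 had bone marrow analysed for human CD45⁺CD33⁺ cells.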

[12] = Cytotoxicity against human leukemia stem/progenitor cells assessed as viable CD34+ cells at 5 uM after 18 hrs by annexin-V labeling-based flow cytometry; format: functional, CD34+ cell
Outline: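 Primary leukemia cells from AML patient blood were treated for 18 h in serum-free IMDM, then stained with CD34-APC and CD38-PECy7 for 30 min. After washing in cold PBS, cells were labelled with Annexin-V–FITC/PI for 15 min at room temperature and read by flow cytometry. Viability of total and CD34⁺ cells was normalized to untreated controls (mean, SD).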

[13] = Antitumor activity against human leukemia stem/progenitor cells xenografted in NOD/SCID mouse assessed as survival rate at 100 mg/kg, po qd administered every other day total of seven doses starting from 8 weeks post grafting measured on day 85; format: functional
Outline: as §2

[14] = Antitumor activity against human leukemia stem/progenitor cells xenografted in NOD/SCID mouse assessed as reduction of CD45+CD33+ cells in bone marrow at 100 mg/kg, po qd administered every other day total of seven doses starting from 8 weeks post grafting measured on day 85; format: functional; design: scale not given: the % may be the effect or the level left
Outline: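 NOD/SCID mice, sublethally irradiated (280cGay), received primary AML M5 patient cells via tail vein in PBS 6−10 h later. From 8 weeks after engraftment, aqueous drug was given orally every other day for seven doses. Surviving mice were sacrificed on day 85 post-inoculation, and human CD45⁺CD33⁺ cells in bone marrow were measured by flow cytometry.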

CC1=C2CC[C@@](C)(O)[C@@H]2[C@H]2OC(=O)[C@@H](CN(C)C)[C@@H]2CC1.Cl [DIMETHYLAMINOMICHELIOLIDE HYDROCHLORIDE]
Activity [1]: Non-toxic
CL/F [2]: 51.3 mL/min/kg
inhibition in vivo at 100 mg/kg [3]: 98.6%
IC50 [4]: 17.2 µM
Activity [5]: Non-toxic
clearance [6]: 37.7 mL/min/kg
Drug degradation [7]: Active
Activity [8]: Non-toxic
half-life [9]: 9.82 h
MRT inf [10]: 9.85 h
Survival [11]: 63 days
Activity [12]: 72.9%
survival at 100 mg/kg [13]: 33%
Activity [14]: 0.005%
